# Activity calls are given as the source filed them.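 The calls were made as follows: active = inhibition of at least 50% at 0.01 µM compound; inactive = the rest.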
# Target: Monoacylglycerol lipase ABHD6 (Mus musculus) (UniProt Q8R2Y0)
# Assay: off-target ABHD6 activity blockade – biochemical, gel-based competitive ABPP, fluorescence, mouse, in vitro, selectivity assay for DAGLb inhibitor project, late-stage follow-up (AID 602319)
# Settings: Neuro-2A membrane proteome, HT-01 probe, stronger effect = higher value
# Procedure, shortened: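 System: Neuro-2A cell membrane proteome, native mouse ABHD6 / Input: proteome 1 mg/mL / Measure: % inhibition relative to DMSO control / Signal: SDS-PAGE with in-gel fluorescence scan, band integrated optical density / Timing: 30 min compound, 30 min probe, 37 °C / Buffer or medium: Dulbecco's phosphate-buffered saline (DPBS)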
# Chain of Monoacylglycerol lipase ABHD6 (Mus musculus) (Q8R2Y0 whole entry, looked up): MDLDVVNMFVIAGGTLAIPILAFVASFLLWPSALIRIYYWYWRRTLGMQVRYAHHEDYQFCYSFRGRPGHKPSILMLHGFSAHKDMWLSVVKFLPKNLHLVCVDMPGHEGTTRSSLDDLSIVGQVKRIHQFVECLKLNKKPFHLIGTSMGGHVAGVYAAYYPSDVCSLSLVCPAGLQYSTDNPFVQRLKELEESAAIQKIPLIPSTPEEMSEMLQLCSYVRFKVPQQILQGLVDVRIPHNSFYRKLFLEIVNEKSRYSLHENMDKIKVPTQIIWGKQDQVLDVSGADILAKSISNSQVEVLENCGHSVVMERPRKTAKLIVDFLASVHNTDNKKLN
Compound,"inhibition (ABHD6 inhibition, at 0.001 µM) [%]",inhibition (at 0.01 µM)
O=C(O)c1ccc(-c2ccc(-c3cn(C(=O)N4CCCCC4CCc4ccccc4)nn3)cc2)cc1 (centres undefined),7,10% (inactive)
O=C(N1CCCCC1c1ccccc1)n1cc(C(O)(c2ccccc2)c2ccccc2)nn1 (centres undefined),32,47% (inactive)
O=C(O)c1cccc(-c2ccc(-c3cn(C(=O)N4CCCCC4c4ccccc4)nn3)cc2)c1 (centres undefined),36,100%
O=C(c1ccc(-c2ccc(-c3cn(C(=O)N4CCCCC4c4ccccc4)nn3)cc2)cc1)N1CCCCC1 (centres undefined),35,94%
O=C(O)c1cccc(-c2ccc(-c3cn(C(=O)N4CCCCC4CCc4ccccc4)nn3)cc2)c1 (centres undefined),33,94%
O=C(c1ccc(-c2ccc(-c3cn(C(=O)N4CCCCC4Cc4ccccc4)nn3)cc2)cc1)N1CCCCC1 (centres undefined),9,79%
O=C(N1CCCCC1c1ccccc1)n1cc(-c2ccc(-c3ccc(CO)cc3)cc2)nn1 (centres undefined),18,47% (inactive)
NC(=O)c1ccc(-c2ccc(-c3cn(C(=O)N4CCCCC4c4ccccc4)nn3)cc2)cc1 (centres undefined),17,27% (inactive)

# Second part, the compound after the results:
"inhibition (ABHD6 inhibition, at 0.001 µM) [%]",inhibition (at 0.01 µM),Compound
21,40% (inactive),O=C(N1CCCCC1CCc1ccccc1)n1cc(-c2ccc(-c3ccccc3)cc2)nn1 (centres undefined)
53,100%,COc1ccccc1-c1ccc(-c2cn(C(=O)N3CCCC(Cc4ccccc4)C3)nn2)cc1 (centres undefined)
38,98%,O=C(N1CCCCC1c1ccccc1)n1cc(-c2ccc(-c3ccccc3CO)cc2)nn1 (centres undefined)
27,70%,COc1ccccc1-c1ccc(-c2cn(C(=O)N3CCCCC3CCc3ccccc3)nn2)cc1 (centres undefined)
41,90%,O=C(N1CCCCC1Cc1ccccc1)n1cc(-c2ccc(-c3cccc(CO)c3)cc2)nn1 (centres undefined)
32,90%,COc1ccccc1-c1ccc(-c2cn(C(=O)N3CCCCC3c3ccccc3)nn2)cc1 (centres undefined)
18,66%,O=C(N1CCCCC1c1ccccc1)n1cc(-c2ccc(-c3ccccc3)cc2)nn1 (centres undefined)
8,18% (inactive),COc1ccc(-c2ccc(-c3cn(C(=O)N4CCCCC4c4ccccc4)nn3)cc2)cc1 (centres undefined)
78,100%,COc1ccccc1-c1ccc(-c2cn(C(=O)N3CCC(Cc4ccccc4)CC3)nn2)cc1
